Measured values pooled from the literature.
Lines come from different studies, so protocols differ.
Target: Focal adhesion kinase 1 (PTK2, Homo sapiens, UniProt Q05397)

| SMILES | assay | conditions | endpoint | result |
| --- | --- | --- | --- | --- |
| C=CC(=O)N1CCC[C@@H](n2nc(-c3ccc(Oc4ccccc4)cc3)c3c(N)ncnc32)C1 | enzyme activity, inhibitor | 1 µM | inhibition | 5% |
| CCCCC(=O)Nc1ccc(-c2ccc3ncn(CCC)c(=O)c3c2)cn1 | binding, competition with immobilised ligand | 0.5 µM | remaining binding | 87% |
| Cc1ccc(NC(=O)c2ccnc(C(F)(F)F)c2)cc1-c1cc(OCCO)nc(N2CCOCC2)c1 | cell-free assay | 1 µM | remaining signal | 100% |
| CO[C@@H]1[C@H](N(C)C(=O)c2ccccc2)C[C@H]2O[C@]1(C)n1c3ccccc3c3c4c(c5c6ccccc6n2c5c31)C(=O)NC4 | enzyme activity, inhibitor | 1 µM | inhibition | 2% |
| C[C@H]1CC[C@H](n2c3cnccc3c3cnc(Nc4ccc5c(n4)CCN(C(=O)CO)C5)nc32)CC1 | cell-free assay, inhibitor | 1 µM | remaining signal | 69% |
| C#Cc1cnc(Nc2ccnc(CO)c2)nc1Nc1ccccc1S(C)(=O)=NC#N (stereo not shown) | cell-free assay | 1 µM | remaining signal | 40% |
| COc1ccc2oc(-c3ccc4nc(N)oc4c3)c/c(=N\c3ccccc3NC(=O)CCN)c2c1 | binding | 1 µM | remaining binding | 84% |
| Cc1cc(O)c(-c2ccc([C@@H](C)CN(C)C)cc2)c2c1[nH]c(=O)c1sccc12 | enzyme activity, inhibitor | 0.1 µM | inhibition | 8.92% |
| N#Cc1ccc(NC(=O)Nc2ccccc2)cc1 | cell-free assay, competition with immobilised ligand | 25 µM | remaining binding | 100% |
| C#Cc1cc(-c2cc(Nc3nc(N[C@@H](C)c4ccc(F)cn4)ncc3Cl)n[nH]2)ccc1C=O | enzyme activity, inhibitor | 0.2 µM | inhibition | 31.2% |
